Efflux pump inh = inhibitors of Candida efflux pumps in yeast, primary screen, S. cerevisiae, Nile Red, multiplex | S. cerevisiae Candida pump triplex | inhibition, % at 10 µM | 330,000 compounds, 0.44% hits | AID 485275, 2010;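 active means plate passing quality check with inhibition over a set limit, or well fluorescence over plate mean plus 4 SD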;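 further: Nile Red retained in pooled yeast measured as flow cytometry median fluorescence; 0% = buffer negative control and 100% = Enniatin B positive control; higher means more Nile Red kept so more efflux inhibition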
ABCB1 inh = ABCB1 efflux pump inhibitors, primary screen, cell-based, multiplex, flow cytometry, ABCG2 counter-screen. inhibition, % at 6.6 µM. 190,000 compounds, 0.067% hits. ATP-dependent translocase ABCB1 (Homo sapiens), P08183. AID 1326, 2008. CCRF-Adr cells, JC-1 efflux; in the data active means inhibition above about 40%;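 further: 0% = vehicle and 100% = reference inhibitor; higher value means more JC-1 retained so stronger ABCB1 efflux block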
MEKK2mut PB1 HTS = MEK5 binding signal on mutant MEKK2 PB1, primary screen, biochemical, multiplex bead flow cytometry, Alexa488-MEK5; percent response, % at 10 µM; Alexa488-MEK5 binding to MEKK2 mutant; 290,000 compounds, 0.35% hits; in the data active means percent response above about 24%, passing the limit was not always enough
MEKK2 WT-MEK5 = modulators of MEK5 binding to wildtype MEKK2, primary screen, biochemical, multiplex bead flow cytometry, Alexa488-MEK5; Alexa488-MEK5 binding to MEKK2 WT; actives lie on both sides; AID 1531, 2009; Mitogen-activated protein kinase kinase kinase 2 (Homo sapiens), Q9Y2U5; binding response (% of control), % at 10 µM; 290,000 compounds, 1.1% hits; in the data active means binding response below about 67% or above about 130%
MEKK3 PB1 HTS = modulators of MEKK3-MEK5 PB1 binding, primary screen, biochemical, wildtype MEKK3, multiplex bead flow cytometry, Alexa488-MEK5. Mitogen-activated protein kinase kinase kinase 3 (Homo sapiens), Q99759. bead-based flow cytometry, Alexa488-MEK5 binding to MEKK3; actives lie on both sides; 0 = blocked by unlabeled MEK5, 100 = vehicle. binding response (% of control), % at 10 µM. 290,000 compounds, 1.4% hits;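 active means binding response more than 3 SD above or below the average of its plate-row segment, actives on both sides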;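 further: Alexa488 bead fluorescence after subtracting the streptavidin-only scavenger bead signal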
Target sequence (Q99759 whole entry, looked up): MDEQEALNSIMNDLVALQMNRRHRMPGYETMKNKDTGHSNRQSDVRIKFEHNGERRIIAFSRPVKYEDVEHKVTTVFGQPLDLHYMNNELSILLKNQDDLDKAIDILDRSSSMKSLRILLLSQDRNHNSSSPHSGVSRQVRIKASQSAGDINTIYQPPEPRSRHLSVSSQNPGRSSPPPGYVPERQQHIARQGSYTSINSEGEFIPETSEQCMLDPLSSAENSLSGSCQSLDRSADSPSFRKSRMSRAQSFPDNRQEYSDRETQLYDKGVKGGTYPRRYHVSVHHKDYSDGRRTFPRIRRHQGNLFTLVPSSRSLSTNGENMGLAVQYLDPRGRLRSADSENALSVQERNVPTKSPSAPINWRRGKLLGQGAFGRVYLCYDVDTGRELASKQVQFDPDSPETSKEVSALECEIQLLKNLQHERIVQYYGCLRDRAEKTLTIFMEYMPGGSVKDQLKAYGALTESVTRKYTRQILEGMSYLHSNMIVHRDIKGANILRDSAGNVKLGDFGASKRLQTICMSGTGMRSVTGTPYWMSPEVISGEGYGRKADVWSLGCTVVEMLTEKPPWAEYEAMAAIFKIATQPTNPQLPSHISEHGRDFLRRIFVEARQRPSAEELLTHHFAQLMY
ABCG2 block = ABCG2 efflux pump inhibitors, primary screen, multiplex with ABCB1, IgMXP3 cells, flow cytometry; 190,000 compounds, 0.1% hits; Broad substrate specificity ATP-binding cassette transporter ABCG2 (Homo sapiens), Q9UNQ0; JC-1 efflux; AID 1325, 2008; inhibition, % at 6.6 µM;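 active means inhibition above 80%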;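 further: 0% = DMSO and 100% = nicardipine control wells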
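Measure – % inhibition of efflux relative to nicardipine and DMSO · Test system – ABCG2 IgMXP3 and barcoded ABCB1 CCRF-Adr cell mix · Control set – nicardipine as high control, DMSO as low control · Compound – one concentration, 6.6 µM final · Signal – flow cytometry of retained JC-1 fluorescence · Timing – 10 min exposure at 25 °C with rotation, no wash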
MEKK2wt confirm = modulators of MEK5 binding to wildtype MEKK2, confirmation, biochemical, single concentration, multiplex bead flow cytometry; shares compounds with MEKK3 PB1 HTS; Alexa488-MEK5 binding to MEKK2 WT; actives lie on both sides; binding response (% of control), % at 10 µM; 5,900 compounds, 2.4% hits; AID 1892, 2009; in the data active means binding response below about 16% or above about 210%; inactive means in between
MEKK2mut confirm = mutant MEKK2 PB1-MEK5 binding signal retest – biochemical, single concentration, multiplex bead flow cytometry, confirmation; shares compounds with MEKK3 PB1 HTS; 5,900 compounds, 2% hits; Alexa488-MEK5 binding to MEKK2 mutant; percent response, % at 10 µM; in the data active means percent response mostly above about 71%, no sharp cut-off; inactive means mostly below about 38%;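 further: higher means compound restores mutant binding toward wildtype level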
MEKK3-MEK5 inh = MEKK3 wild-type PB1 binding to MEK5, inhibitors, confirmation, biochemical, bead multiplex flow cytometry, single concentration, wildtype; shares compounds with MEKK3 PB1 HTS; AID 1894, 2009; 5,900 compounds, 1.8% hits; Alexa488-MEK5 binding to MEKK3; stronger effect = lower value; binding response (% of control), % at 10 µM;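 active means binding response below 72% of control, or above a set upper limit, though filed actives all read lower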;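 further: 100% = DMSO only wells and 0% = binding blocked by excess unlabeled MEK5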
Active calls of the source: *; / = not tested or not shown; ! = a repeat was not active; [ ] = another dose, or the depositor's remark. The list is not random: actives were taken first. Their share in the collection is about 2.5%.

SMILES | Efflux pump inh | ABCB1 inh | MEKK2mut PB1 HTS | MEKK2 WT-MEK5 | MEKK3 PB1 HTS | ABCG2 block | MEKK2wt confirm | MEKK2mut confirm | MEKK3-MEK5 inh
Cc1ccc(C)c(SCC(=O)N(C)C2CCS(=O)(=O)C2)c1 (centres undefined) | -0.1 | / | / | / | / | / | / | / | /
CC(=O)N1CCC(=NNC(=O)CSc2cc(C)c(Br)cc2C)CC1 | 0.4 | 0.0 | 8.0 | 89.0 | 97.0 | 0.0 | / | / | /
CC1=C(C)Cc2c(OC(=O)c3ccccc3)ccc(OC(=O)c3ccccc3)c2C1 | -0.1 | / | 8.0 | 51.0 | 42.0*[inhibitor] | / | 101.0 | 2.0 | 98.0
O=c1[nH]cnc2c1sc(=S)n2-c1ccccc1 | 0.0 | 0.0 | 0.0 | 95.0 | 99.0 | -0.6 | / | / | /
Cc1ccc(/C=C/C(=O)NCCCn2ccnc2)cc1 | 0.0 | -0.7 | -46.0 | 5.0*[inhibitor] | 3.0*[inhibitor] | 1.8 | 97.0 | 0.0 | 97.0
CN(C)C=Nc1ncc2c([nH]c3ccccc32)c1C#N | 0.1 | 0.3 | / | / | / | 3.2 | / | / | /
Cc1cc(C)n(C(=O)CN(C)S(=O)(=O)c2ccc([N+](=O)[O-])cc2)n1 | -0.1 | / | 7.0 | 102.0 | 104.0 | / | / | / | /
O=C(NCC1CCCCC1)C1(CC2CC(c3cccc(Br)c3)=NO2)CCNCC1 (centres undefined) | -0.1 | / | 15.0 | 145.0* | 101.0 | / | 125.0 | 16.0 | 101.0
N=C(N)SCc1nc2ccccc2c(=O)n1-c1ccccc1Cl | 0.3 | -0.2 | 10.0 | 128.0 | 135.0* | 0.1 | 100.0 | 2.0 | 102.0
CCn1c(CSc2nc3ccccc3s2)nnc1SCC(=O)NCC(=O)OC | 0.1 | -0.1 | 5.0 | 106.0 | 102.0 | 0.4 | / | / | /
CCC(C)[C@H](N)c1cn([C@@H](Cc2ccc(O)cc2)C(=O)N2CCNCC2)nn1 (some centres undefined) | -0.1 | 0.7 | 4.0 | 101.0 | 103.0 | 1.3 | / | / | /
O=CN1CCN(C(C(=O)NC2CCCCC2)c2cc3c(cc2[N+](=O)[O-])OCO3)CC1 (centres undefined) | 0.1 | 0.4 | -16.0 | 66.0 | 67.0 | 2.0 | / | / | /
COc1ccccc1NS(=O)(=O)c1cc(NC(=O)c2cc3ccccc3oc2=O)ccc1C | -0.1 | 0.3 | 0.0 | 105.0 | 157.0* | -0.2 | 96.0 | -11.0 | 98.0
C=CCc1ccccc1OCC(=O)O | -0.1 | / | -11.0 | 53.0 | 45.0*[inhibitor] | / | 96.0 | 0.0 | 99.0
CCOC(=O)c1sc(NC(=O)CSc2nc3c(c(=O)n2-c2ccc(C)cc2)SCC3)c(C(=O)OCC)c1C | 0.3 | 2.1 | 8.0 | 73.0 | 71.0*[inhibitor] | 4.4 | 95.0 | 7.0 | 101.0
COc1cc(O)c2c(c1)OC(C)(C)CC2=O | -0.2 | 0.4 | 7.0 | 116.0 | 122.0* | 0.6 | 100.0 | 0.0 | 103.0
CC1=Nc2ccccc2/C1=C/c1c(N)n2c(S(=O)(=O)C(C)C)nsc2nc1=O | -0.1 | -0.5 | -18.0 | 78.0 | 86.0 | -1.8 | / | / | /
O=C(N/N=C/c1cc(Cl)ccc1O)C(=O)Nc1ccccc1OC(F)(F)C(F)F | -0.1 | -0.1 | 3.0 | 98.0 | 105.0 | 2.9 | / | / | /
COc1ccc(N2CC(C)Cn3c2nc2c3c(=O)n(Cc3ccccc3)c(=O)n2C)c(OC)c1 (centres undefined) | 0.0 | 2.0 | -2.0 | 82.0 | 73.0*[inhibitor] | 1.6 | 98.0 | -7.0 | 105.0
Cc1cc(N/N=C/c2ccccc2F)nc(NCc2ccccc2)n1 | 0.1 | / | 11.0 | 114.0 | 95.0 | / | / | / | /
COCCN1Cc2cccc(C(=O)Nc3ccc(C)c(C)c3)c2C1=O | 0.0 | 9.3 | 3.0 | 107.0 | 104.0 | 36.2 | / | / | /
CS(=O)(=O)Nc1ccc(C2=NN(S(C)(=O)=O)C(c3ccc4c(c3)OCO4)C2)cc1 (centres undefined) | -0.3 | -0.4 | / | / | 6.0*[inhibitor] | -1.0 | 70.0 | -7.0 | 72.0
Cn1cnc(S(=O)(=O)N2CCN(c3cccc(C(F)(F)F)c3)CC2)c1 | -0.2 | / | 5.0 | 102.0 | 100.0 | / | / | / | /
O=C(Nc1cccc(Cl)c1)Nc1cccc(Cl)c1 | 0.0 | 0.8 | 16.0 | 161.0* | 112.0 | 47.9 | 150.0 | 32.0 | 105.0
Cc1ccc(S(=O)(=O)Nc2ccc(NC(=O)Nc3cccc(C(F)(F)F)c3)cc2)cc1 | -0.1 | -0.3 | 54.0* | 171.0* | 109.0 | -3.0 | 176.0 | 36.0 | 97.0
SMILES | Efflux pump inh | ABCB1 inh | MEKK2mut PB1 HTS | MEKK2 WT-MEK5 | MEKK3 PB1 HTS | ABCG2 block | MEKK2wt confirm | MEKK2mut confirm | MEKK3-MEK5 inh
Cc1cc(N/N=C/c2cccc(Cl)c2)nc(NCc2ccccc2)n1 | -0.1 | -0.1 | 35.0 | 149.0* | 99.0 | 0.1 | 174.0 | 52.0 | 110.0
c1ccc(C[C@H]2CN=C(Nc3ccccc3)N2CCC2CCCC2)cc1 | -0.1 | / | / | / | / | / | / | / | /
Cc1cc2cc(CN(CCN(C)C)C(=S)NCc3ccco3)c(=O)[nH]c2cc1C | 0.7 | 0.1 | 8.0 | 160.0* | 84.0 | -0.9 | 118.0 | 8.0 | 103.0
COc1ccc(NC(=O)Nc2nnc(-c3ccccc3SCc3ccccc3)s2)cc1 | 0.1 | 1.9 | 6.0 | 106.0 | 122.0* | 1.8 | 90.0 | 1.0 | 99.0
CCCCC(=O)Nc1ccc(N2CCN(C(=O)c3ccco3)CC2)cc1 | -4.8 | / | 5.0 | 102.0 | 99.0 | / | / | / | /
CN(/N=C/C=C/c1ccccc1)C1=NS(=O)(=O)c2ccccc21 | -0.1 | -0.5 | 0.0 | 106.0 | 134.0* | -4.6 | 102.0 | -3.0 | 97.0
CCOc1cc2[nH]c(=S)n(Cc3ccc(C(=O)NCCN(CC)CC)cc3)c(=O)c2cc1OCC | -0.2 | / | 29.0* | 126.0 | 107.0 | / | 113.0 | 4.0 | 103.0
CC1CN(c2ccc([N+](=O)[O-])c(NCCOc3ccccc3)c2)CC(C)N1 (centres undefined) | -0.1 | / | 18.0 | 170.0* | 109.0 | / | 140.0 | 22.0 | 107.0

High-throughput results (PubChem BioAssay)
